Measured values: ChEMBL document CHEMBL2040734, “Benzothiazoles: search for anticancer agents” (2012)

Tests used:
Type in all cases: functional
NCI-H522 = assay: Cytotoxicity against human NCI-H522 cells assessed as cell growth at 0.01 uM after 48 hrs by sulforhodamine B assay; conditions: NCI-H522, 48 h, read-out: Activity
UACC-257 = assay: Cytotoxicity against human UACC257 cells assessed as cell growth at 0.1 uM after 48 hrs by sulforhodamine B assay; conditions: UACC-257, 48 h, read-out: Activity
TK-10 = assay: Cytotoxicity against human TK10 cells assessed as cell growth at 100 uM after 48 hrs by sulforhodamine B assay; conditions: TK-10, 48 h, read-out: Activity
IGROV-1 [1] = assay: Growth inhibition of human IGROV1 cells after 48 hrs by sulforhodamine B assay; conditions: IGROV-1, 48 h
In short: (§1)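 Adherent NCI-60 lines were grown in RPMI 1640 with 5% FBS and 2 mM L-glutamine, plated at 5000–40,000 cells/well and preincubated 24 h. They were then exposed to five concentrations (0.01–100 µM, from a DMSO stock) for 48 h at 37 °C, 5% CO2. Cells were fixed with cold TCA (10% final, 60 min, 4 °C) and stained with 0.4% SRB. Dye was solubilized in 10 mM Tris base and A515 read. GI50 was derived from time-zero, control and treated absorbances.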

SW-620 = assay: Cytotoxicity against human SW620 cells assessed as cell growth at 10 '-5 M after 48 hrs by sulforhodamine B assay; conditions: SW-620, 48 h, read-out: Activity
SF-268 [2] = assay: Growth inhibition of human SF268 cells after 48 hrs by sulforhodamine B assay; conditions: SF-268, 48 h; in short: as §1
HT-29 = assay: Cytotoxicity against human HT-29 cells assessed as cell growth at 10 uM after 48 hrs by sulforhodamine B assay; conditions: HT-29, 48 h, read-out: Activity
In short: (§2)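 Five-dose NCI panel run at 0.01, 0.1, 1, 10 and 100 µM. Cells were in RPMI 1640 with 5% FBS and 2 mM L-glutamine, seeded at 5000–40,000 cells/well and pre-incubated 24 h. Drug was diluted from a DMSO stock into medium with 50 µg/ml gentamicin. Exposure was 48 h at 37 °C, 5% CO2. Cells were fixed with cold TCA and stained with 0.4% SRB, read at 515 nm. Percent growth came from time-zero, control and test absorbances.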

SF-268 [3] = assay: Cytotoxicity against human SF268 cells assessed as cell growth at 0.01 uM after 48 hrs by sulforhodamine B assay; conditions: SF-268, 48 h, read-out: Activity
SK-OV-3 = assay: Cytotoxicity against human SKOV3 cells assessed as cell growth at 100 uM after 48 hrs by sulforhodamine B assay; conditions: SK-OV-3, 48 h, read-out: Activity
A549 = assay: Cytotoxicity against human A549 cells assessed as cell growth at 1 uM after 48 hrs by sulforhodamine B assay; conditions: A549, 48 h, read-out: Activity
In short: (§3)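 NCI-60 five-dose screen. Cells were grown in RPMI 1640 with 5% FBS and 2 mM L-glutamine and preincubated 24 h. Compound (DMSO stock) was tested at 0.01, 0.1, 1, 10 and 100 µM for 48 h at 37 °C. Cells were fixed in situ with cold TCA (final 10%) and stained with 0.4% SRB. A515 was read, and percent growth was calculated against time-zero and control plates.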

CAKI-1 = assay: Growth inhibition of human Caki1 cells after 48 hrs by sulforhodamine B assay; conditions: CAKI-1, 48 h; for CC50: read-out: LC50 (the source's name); in short: as §1
HCT-116 = assay: Cytotoxicity against human HCT116 cells assessed as cell growth at 100 uM after 48 hrs by sulforhodamine B assay; conditions: HCT-116, 48 h, read-out: Activity; in short: as §2
BT-549 = assay: Cytotoxicity against human BT549 cells assessed as cell growth at 10 uM after 48 hrs by sulforhodamine B assay; conditions: BT-549, 48 h, read-out: Activity; in short: as §3
MCF7 = assay: Cytotoxicity against human MCF7 cells assessed as cell growth at 100 uM after 48 hrs by sulforhodamine B assay; conditions: MCF7, 48 h, read-out: Activity
OVCAR-5 [4] = assay: Cytotoxicity against human OVCAR5 cells assessed as cell growth at 1 uM after 48 hrs by sulforhodamine B assay; conditions: OVCAR-5, 48 h, read-out: Activity
ACHN = assay: Cytotoxicity against human ACHN cells assessed as cell growth at 10 '-5 M after 48 hrs by sulforhodamine B assay; conditions: read-out: Activity
In short: (§4)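 Primary NCI-60 single-dose screen at 10 µM. Cells were grown in RPMI 1640 with 5% FBS and 2 mM L-glutamine and plated 24 h before drug addition. Compound was solubilized in DMSO, then exposed for 48 h at 37 °C under 5% CO2. Cells were TCA-fixed and stained with SRB, and absorbance was read at 515 nm. Growth was expressed relative to time-zero and untreated controls.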

IGROV-1 [5] = assay: Cytotoxicity against human IGROV1 cells assessed as cell growth at 10 '-5 M after 48 hrs by sulforhodamine B assay; conditions: IGROV-1, 48 h, read-out: Activity
LOX IMVI = assay: Cytotoxicity against human LOXIMVI cells assessed as cell growth at 0.01 uM after 48 hrs by sulforhodamine B assay; conditions: read-out: Activity
UACC-62 = assay: Growth inhibition of human UACC62 cells after 48 hrs by sulforhodamine B assay; conditions: UACC-62, 48 h; for CC50: read-out: LC50 (the source's name); in short: as §1
SK-MEL-28 = assay: Cytotoxicity against human SK-MEL-28 cells assessed as cell growth at 0.1 uM after 48 hrs by sulforhodamine B assay; conditions: SK-MEL-28, 48 h, read-out: Activity
NCI-H460 = assay: Cytotoxicity against human NCI-H460 cells assessed as cell growth at 0.1 uM after 48 hrs by sulforhodamine B assay; conditions: NCI-H460, 48 h, read-out: Activity
SF-539 = assay: Growth inhibition of human SF539 cells after 48 hrs by sulforhodamine B assay; conditions: SF-539, 48 h; in short: as §1
T47D = assay: Growth inhibition of human T47D cells after 48 hrs by sulforhodamine B assay; in short: as §1
COLO 205 = assay: Cytotoxicity against human COLO205 cells assessed as cell growth at 10 '-5 M after 48 hrs by sulforhodamine B assay; conditions: COLO 205, 48 h, read-out: Activity; in short: as §4
OVCAR-5 [6] = assay: Cytotoxicity against human OVCAR5 cells assessed as cell growth at 0.1 uM after 48 hrs by sulforhodamine B assay; conditions: OVCAR-5, 48 h, read-out: Activity
NCI/ADR-RES = assay: Cytotoxicity against human NCI/ADR-RES cells assessed as cell growth at 10 '-5 M after 48 hrs by sulforhodamine B assay; conditions: read-out: Activity
MOLT-4 = assay: Cytotoxicity against human MOLT4 cells assessed as cell growth at 100 uM after 48 hrs by sulforhodamine B assay; conditions: MOLT-4, 48 h, read-out: Activity

Structure (SMILES) | growth at 0.01 µM (NCI-H522) [%] | growth at 0.1 µM (UACC-257) [%] | growth at 100 µM (TK-10) [%] | GI50 (IGROV-1 [1]) [µM] | LC50 (50% net cell kill) (IGROV-1 [1]) [µM] | TGI (IGROV-1 [1]) [µM] | growth at 10 µM (SW-620) [%] | GI50 (SF-268 [2]) [µM] | LC50 (concentration killing 50% of the starting cells) (SF-268 [2]) [µM] | TGI (SF-268 [2]) [µM] | growth at 10 µM (HT-29) [%] | growth at 0.01 µM (SF-268 [3]) [%] | growth at 100 µM (SK-OV-3) [%] | growth at 1 µM (A549) [%] | GI50 (CAKI-1) [µM] | TGI (CAKI-1) [µM] | CC50 (CAKI-1) [µM] | growth at 100 µM (HCT-116) [%] | growth at 10 µM (BT-549) [%] | growth at 100 µM (MCF7) [%] | other results
Clc1cccc(Cl)c1Nc1nc2cccc(Cl)c2s1 | 88 | 101 | -67 | 1.12 | 8.96 | 3.17 | -84.9 | 1.2 | 5.66 | 2.61 | -71 | 98 | -100 | 55 | 0.259 | 1.46 | 4.23 | -73 | -86 | -55 | growth at 1 µM (OVCAR-5 [4]): 79%; growth at 10 µM (ACHN): -18.9%; growth at 10 µM (IGROV-1 [5]): 3.69%; growth at 0.01 µM (LOX IMVI): 94%; GI50 (UACC-62): 1.01 µM; TGI (UACC-62): 2.37 µM; CC50 (UACC-62): 5.55 µM; growth at 0.1 µM (SK-MEL-28): 94%; growth at 0.1 µM (NCI-H460): 96%; GI50 (SF-539): 1.48 µM; LC50 (SF-539): 6.4 µM; TGI (SF-539): 3.08 µM; GI50 (T47D): 0.841 µM; LC50 (concentration giving 50% net cell kill) (T47D): 5.08 µM; TGI (T47D): 2.18 µM; growth at 10 µM (COLO 205): -90%; growth at 0.1 µM (OVCAR-5 [6]): 92%; growth at 10 µM (NCI/ADR-RES): -37.3%; growth at 100 µM (MOLT-4): -23%
Cc1ccc2nc(Nc3c(C)cccc3C)sc2c1 | 85 | 99 | 72 | 4.16 | > 100 | > 100 | 21.6 | 29.3 | > 100 | > 100 | 10 | 94 | 54 | 83 | 0.564 | > 100 | > 100 | 49 | 46 | 46 | growth at 1 µM (OVCAR-5 [4]): 79%; growth at 10 µM (ACHN): 52.2%; growth at 10 µM (IGROV-1 [5]): 49.2%; growth at 0.01 µM (LOX IMVI): 94%; GI50 (UACC-62): 1.15 µM; TGI (UACC-62): > 100 µM; CC50 (UACC-62): > 100 µM; growth at 0.1 µM (SK-MEL-28): 92%; growth at 0.1 µM (NCI-H460): 103%; GI50 (SF-539): 66.8 µM; LC50 (SF-539): > 100 µM; TGI (SF-539): > 100 µM; GI50 (T47D): 54.8 µM; LC50 (concentration giving 50% net cell kill) (T47D): > 100 µM; TGI (T47D): > 100 µM; growth at 10 µM (COLO 205): 32.2%; growth at 0.1 µM (OVCAR-5 [6]): 106%; growth at 10 µM (NCI/ADR-RES): 4.04%; growth at 100 µM (MOLT-4): 86%
